Measured values taken from ChEMBL document CHEMBL3576809, “Thiasporines A-C, thiazine and thiazole derivatives from a marine-derived Actinomycetospora chlora” (J Nat Prod, 2015).
Activity calls are given as the source filed them. The calls are words filed in the database; no cut-off is given here.

Legend:
Format in all cases: functional, cell-based
[1] = system: A549; assay: Cytotoxicity against human A549 cells assessed as cell viability up to 24 uM after 96 hrs by Cell Titer Glo assay
In short: (§1)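 NSCLC lines were kept in RPMI/L-glutamine with penicillin, streptomycin and 5% FBS (37 °C, 5% CO2) and seeded in 384-well plates overnight. DMSO-dissolved compounds were added (final DMSO 0.5%) and incubated 96 h. Viability was read as CellTiter-Glo luminescence after 10 min at room temperature and normalized to untreated cell-plus-DMSO wells.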

[2] = system: HCC366; assay: Cytotoxicity against human HCC366 cells assessed as cell viability up to 24 uM after 96 hrs by Cell Titer Glo assay; in short: as §1
[3] = system: NCI-H2122; assay: Cytotoxicity against human NCI-H2122 cells assessed as cell viability after 96 hrs by Cell Titer Glo assay; conditions: NCI-H2122, 96 h; in short: as §1
[4] = system: HCC44; assay: Cytotoxicity against human HCC44 cells assessed as cell viability up to 24 uM after 96 hrs by Cell Titer Glo assay; in short: as §1
[5] = system: NCI-H2122; assay: Cytotoxicity against human NCI-H2122 cells assessed as cell viability at 0.001 to 50 uM after 96 hrs by Cell Titer Glo assay
In short: (§2)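 Cells grown in RPMI/L-glutamine with 1000 U/mL penicillin, 1 mg/mL streptomycin and 5% FBS at 37 °C, 5% CO2, then plated in 384-well plates overnight. Compounds in DMSO were added at final 50 μM to 1 nM (0.5% DMSO final) for 96 h. CellTiter-Glo (1:2 in medium) was added, 10 min at room temperature, and luminescence normalized to DMSO-only wells.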

[6] = system: A549; assay: Cytotoxicity against human A549 cells assessed as cell viability at 0.001 to 50 uM after 96 hrs by Cell Titer Glo assay; in short: as §2
[7] = system: HCC366; assay: Cytotoxicity against human HCC366 cells assessed as cell viability at 0.001 to 50 uM after 96 hrs by Cell Titer Glo assay; in short: as §2
[8] = system: HCC44; assay: Cytotoxicity against human HCC44 cells assessed as cell viability at 0.001 to 50 uM after 96 hrs by Cell Titer Glo assay; in short: as §2

| Compound | Activity [1] | Activity [2] | IC50 [3] [µM] | Activity [4] | Activity [5] | Activity [6] | Activity [7] | Activity [8] |
| --- | --- | --- | --- | --- | --- | --- | --- | --- |
| Nc1ccccc1-c1nc(=O)c(O)cs1 | inactive | inactive | 5.4 | inactive |  |  |  |  |
| CNc1ccccc1-c1nc(C(=O)OC)cs1 |  |  |  |  | inactive | inactive | inactive | inactive |
| CNc1ccccc1-c1nc(C(=O)O)cs1 |  |  |  |  | inactive | inactive | inactive | inactive |
